# Measured values pooled from the literature.
# Compare with care: the assays were run in different laboratories.
Structure (SMILES),host,sample,route,dose,notes,measurement,value
CNCc1cc(-c2ccccc2F)n(S(=O)(=O)c2cccnc2)c1,Sprague-Dawley rat,plasma,oral,10 mg/kg,,CL/F,293 mL/min/kg
COc1ccc2c(=O)n(C)c(-c3ccccc3)nc2c1,male Sprague-Dawley rat,plasma,intravenous,2 mg/kg,,clearance,39 mL/min/kg
C#Cc1cccc(Nc2ncnc3cc(OCCOC)c(OCCOC)cc23)c1,male Sprague-Dawley rat,plasma,oral,12 mg/kg,single dose,CL/F,22 mL/min/kg
Cc1nn2c(-c3c(C)nn(C)c3-c3ccc(C(F)(F)F)cc3)nc(CO)c2c(=O)[nH]1,male Wistar rat,plasma,intravenous,1 mg/kg,,clearance,28 mL/min/kg
COc1ccc2c(Cc3ccccc3F)c3[n+](cc2c1OC)CCc1cc2c(cc1-3)OCO2.[Br-],rat,plasma,intravenous,5 mg/kg,,clearance,672 mL/min/kg
Oc1c(-n2ccnn2)cnn1-c1cc(N2CCOCC2)ncn1,male rat,blood,intravenous,5 mg/kg,,clearance,18.3 mL/min/kg
Oc1c(Br)cc(Cl)c2cccnc12,Sprague-Dawley rat,plasma,subcutaneous,10 mg/kg,,CL/F,31.7 mL/min/kg
O=C(Nc1cc(F)c(F)c(F)c1)c1ccc(F)c(S(=O)(=O)NCc2cccc(B(O)O)c2)c1,male Sprague-Dawley rat,plasma,intravenous,2 mg/kg,,clearance,137 mL/min/kg
Cc1c(-c2ccccc2)cccc1N1C(=O)c2cc(CN[C@H](C(=O)O)C(C)O)c(OCc3cccc(C#N)c3)cc2C1=O (stereo partly drawn),Sprague-Dawley rat,plasma,intravenous,5 mg/kg,,clearance,5.66 mL/min/kg
COCCOC(=O)C1=C(C)NC(C)=C(C(=O)OC(C)C)C1c1cccc([N+](=O)[O-])c1 (stereo not drawn),male Sprague-Dawley rat,plasma,oral,12 mg/kg,,CL/F,0.0943 mL/min/kg
CCCC[C@@H]1NC(=O)[C@H](Cc2ccc(O)cc2)NC(=O)[C@@H]2CCCN2C(=O)[C@H](CC(=O)O)NC(=O)[C@H](C)NC(=O)[C@H](Cc2ccccc2)NC(=O)[C@@H]2CSCCC(=O)N3CN(CN(C3)C(=O)CCSC[C@@H](C(=O)N[C@@H](C)C(N)=O)NC1=O)C(=O)CCSC[C@H](NC(C)=O)C(=O)N[C@@H](CC(C)(C)C)C(=O)N1CCC[C@H]1C(=O)N[C@@H](CCC(=O)O)C(=O)N[C@H](CCCCNC(=O)CCc1cn(CCOCCOCCOCCOCCOCCOCCOCCOCCOCCOCCNC(=O)CCOCCN(CCOCCC(=O)NCCOCCOCCOCCOCCOCCOCCOCCOCCOCCOCCn3cc(CCC(=O)NCCCC[C@H]4NC(=O)[C@H](CCC(=O)O)NC(=O)[C@@H]5CCCN5C(=O)[C@H](CC(C)(C)C)NC(=O)[C@@H](NC(C)=O)CSCCC(=O)N5CN6CN(C5)C(=O)CCSC[C@H](NC(=O)[C@H](Cc5ccc(O)cc5)NC(=O)[C@@H]5CCCN5C4=O)C(=O)N[C@@H](Cc4ccccc4)C(=O)N[C@@H](C)C(=O)N[C@@H](CC(=O)O)C(=O)N4CCC[C@H]4C(=O)N[C@@H](Cc4ccc(O)cc4)C(=O)N[C@@H](CCCC)C(=O)N[C@H](C(=O)N[C@@H](C)C(N)=O)CSCCC6=O)nn3)CCOCCC(=O)NCCOCCOCCOCCOCCOCCOCCOCCOCCOCCOCCn3cc(CCC(=O)N[C@H]4CSCCC(=O)N5CN6CN(C5)C(=O)CCSC[C@H](NC(=O)[C@@H](CC(=O)O)NC(=O)[C@H](Cc5cccc7ccccc57)NC(=O)[C@@H]5CCCN5C4=O)C(=O)N[C@@H](CCSC)C(=O)N[C@@H](CCCCNC(=N)N)C(=O)N[C@@H](CC(=O)O)C(=O)N[C@@H](Cc4c[nH]c5ccccc45)C(=O)N[C@@H](CO)C(=O)N[C@@H]([C@@H](C)O)C(=O)N4CCC[C@H]4C(=O)N4C[C@H](O)C[C@H]4C(=O)N[C@@H](Cc4c[nH]c5ccccc45)C(=O)N[C@H](C(N)=O)CSCCC6=O)nn3)nn1)C(=O)N1CCC[C@H]1C(=O)N[C@@H](Cc1ccc(O)cc1)C(=O)N2,rat,plasma,intravenous,2 mg/kg,,clearance,12 mL/min/kg
CCc1nc(C(N)=O)c(Nc2ccc(N3CCC(N4CCN(C)CC4)CC3)c(OC)c2)nc1NC1CCOCC1,rat,plasma,oral,10 mg/kg,,CL/F,0.9 L/h
